# Activity calls are given as the source filed them. The rule behind the calls is not given here.
# How the values were obtained:
# [1] = system: Staphylococcus aureus; experiment: Antibacterial activity against Staphylococcus aureus incubated for 24 hrs under aerobic condition by MABA; type: functional; details: read-out: MIC100
# In short: (§1)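 Resazurin was then added from a 0.08% stock for 1 h. MIC100 was the lowest concentration where the dye stayed blue (pink means growth). Absorbance was also read at 570 and 600 nm.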
# [2] = system: Mycobacterium tuberculosis; experiment: Antibacterial activity against Mycobacterium tuberculosis; type: functional; details: read-out: MIC100
# In short: (§2)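 Mtb H37Rv grown in 7H9/OADC at 37 °C with shaking to OD600 0.5. The 0.5-OD culture is exposed aerobically to serial dilutions for 15 days at 37 °C. Resazurin (0.02% stock) is then added for 4 h at 37 °C with shaking.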
# [3] = system: Mycobacterium tuberculosis; experiment: Antibacterial activity against replicating Mycobacterium tuberculosis H37Rv incubated for 15 days under aerobic condition by MABA; type: functional; details: 360 h, read-out: MIC100; in short: as §2
# [4] = system: Vero; experiment: Cytotoxicity against African green monkey Vero cells assessed as reduction in cell viability after 72 hrs by MTT assay; type: cell-based; details: Chlorocebus sabaeus
# In short: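 Vero cells were grown in complete EMEM with 10% FBS and exposed for 72 h to 0.78–200 µg/mL. The medium was then swapped for phenol-red-free EMEM and MTT was added. Formazan absorbance was read at 570 nm to give IC50.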
# [5] = Selectivity index, ratio of IC50 for African green monkey Vero cells to MIC100 for replicating Mycobacterium tuberculosis H37Rv by MABA; type: toxicity; details: read-out: Selectivity Index
# In short: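 Vero cells are cultured in EMEM with 10% FBS and exposed for 72 h to 0.78–200 µg/mL. Medium is switched to phenol-red-free EMEM, MTT is added, and formazan is read at 570 nm to give IC50. The selectivity index is Vero IC50 divided by the MABA MIC.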
# [6] = system: Escherichia coli; experiment: Inhibition of protein translation/transcription in Escherichia coli S30 cell extract at 0.1 ug/ml using circular DNA with pBESTluc after 60 mins by luciferase reporter gene assay; type: functional
# In short: (§3)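 Coupled transcription/translation used E. coli S30 extract, amino acid mix and premix, with the pBESTluc template carrying firefly luciferase under the tac promoter. Compounds were added in DMSO and reactions were started with DNA. Incubation was 60 min at 37 °C, stopped on ice, and luciferase was read after adding assay substrate.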
# [7] = system: Escherichia coli; experiment: Inhibition of protein translation/transcription in Escherichia coli S30 cell extract at 0.5 ug/ml using circular DNA with pBESTluc after 60 mins by luciferase reporter gene assay; type: functional; in short: as §3
# [8] = system: Erythrocyte; experiment: Hemolytic activity in sheep erythrocytes after 2 hrs; type: ADME, cell-based; details: Ovis aries
# In short: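 Washed heparinized sheep erythrocytes at 3% in buffer pH 7.4 were treated with 2–200 µg/mL for 2 h at 37 °C with gentle shaking. Triton X-100 (0.01–1%) was the positive control and PEG:H2O diluent the negative control. Released hemoglobin was read at OD540 and % hemolysis calculated against both controls.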
# [9] = Half life in Sprague-Dawley rat liver microsomes at 500 ng/ml preincubated for 5 mins followed by NADPH addition by C-MS/MS analysis; type: ADME, microsome
# [10] = system: Mycobacterium tuberculosis; experiment: Bactericidal activity against replicating Mycobacterium tuberculosis H37Rv incubated for 15 days under aerobic condition by MABA; type: functional; details: 360 h; in short: as §2
# [11] = system: Mycolicibacterium smegmatis; experiment: Antibacterial activity against Mycobacterium smegmatis ATCC 607 incubated for 48 hrs under aerobic condition by MABA; type: functional; details: ATCC 607, 48 h, read-out: MIC100
# In short: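 Mid-log culture at OD 0.5 was incubated with serial dilutions aerobically at 37 °C for 48 h. Resazurin was then added from a 0.08% stock for 1 h. MIC100 was the lowest concentration that stayed blue; absorbance was also read at 570/600 nm.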
# [12] = system: Mycolicibacterium smegmatis; experiment: Bactericidal activity against Mycobacterium smegmatis ATCC 607 incubated for 48 hrs under aerobic condition by MABA; type: functional; details: ATCC 607, 48 h
# [13] = system: Staphylococcus aureus; experiment: Bactericidal activity against Staphylococcus aureus incubated for 24 hrs under aerobic condition by MABA; type: functional
# [14] = system: Staphylococcus aureus; experiment: Antibacterial activity against Staphylococcus aureus ATCC 25923 incubated for 24 hrs under aerobic condition by MABA; type: functional; details: ATCC 25923, 24 h, read-out: MIC100
# In short: (§4)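 Mid-log cultures at OD 0.5 were exposed to serial dilutions under aerobic conditions at 37 °C for 24 h. Resazurin was then added from a 0.08% stock for 1 h. MIC100 was the lowest concentration where the dye stayed blue (pink means growth). Absorbance was also read at 570 and 600 nm.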
# [15] = system: Staphylococcus aureus; experiment: Bactericidal activity against Staphylococcus aureus ATCC 25923 incubated for 24 hrs under aerobic condition by MABA; type: functional; details: ATCC 25923, 24 h
# [16] = system: Staphylococcus aureus; experiment: Antibacterial activity against Staphylococcus aureus BAA 2094 incubated for 24 hrs under aerobic condition by MABA; type: functional; details: BAA 2094, 24 h, read-out: MIC100; in short: as §1
# [17] = system: Staphylococcus aureus; experiment: Bactericidal activity against Staphylococcus aureus BAA 2094 incubated for 24 hrs under aerobic condition by MABA; type: functional; details: BAA 2094, 24 h
# [18] = system: Staphylococcus aureus; experiment: Antibacterial activity against Staphylococcus aureus BAA 1683 incubated for 24 hrs under aerobic condition by MABA; type: functional; details: BAA 1683, 24 h, read-out: MIC100; in short: as §4
# [19] = system: Staphylococcus aureus; experiment: Bactericidal activity against Staphylococcus aureus BAA 1683 incubated for 24 hrs under aerobic condition by MABA; type: functional; details: BAA 1683, 24 h
# [20] = system: Staphylococcus aureus; experiment: Antibacterial activity against Staphylococcus aureus BAA 44 incubated for 24 hrs under aerobic condition by MABA; type: functional; details: BAA 44, 24 h, read-out: MIC100; in short: as §4
# [21] = system: Staphylococcus aureus; experiment: Bactericidal activity against Staphylococcus aureus BAA 44 incubated for 24 hrs under aerobic condition by MABA; type: functional; details: BAA 44, 24 h
# [22] = system: Enterococcus faecalis; experiment: Antibacterial activity against Enterococcus faecalis ATCC 349 incubated for 24 hrs under aerobic condition by MABA; type: functional; details: ATCC 349, 24 h, read-out: MIC100; in short: as §4
# [23] = system: Enterococcus faecalis; experiment: Bactericidal activity against Enterococcus faecalis ATCC 349 incubated for 24 hrs under aerobic condition by MABA; type: functional; details: ATCC 349, 24 h
# [24] = system: Enterococcus faecalis; experiment: Antibacterial activity against Enterococcus faecalis ATCC 19433 incubated for 24 hrs under aerobic condition by MABA; type: functional; details: ATCC 19433, 24 h, read-out: MIC100; in short: as §4
# [25] = system: Enterococcus faecalis; experiment: Bactericidal activity against Enterococcus faecalis ATCC 19433 incubated for 24 hrs under aerobic condition by MABA; type: functional; details: ATCC 19433, 24 h
# [26] = system: Clostridioides difficile; experiment: Bactericidal activity against Clostridium difficile ATCC 700057 incubated for 24 hrs […] by MABA; type: functional; details: ATCC 700057, 24 h
# [27] = system: Streptococcus pneumoniae; experiment: Antibacterial activity against Streptococcus pneumoniae ATCC 6301 incubated for 24 hrs under aerobic condition by MABA; type: functional; details: ATCC 6301, 24 h, read-out: MIC100; in short: as §4
# [28] = system: Streptococcus pneumoniae; experiment: Bactericidal activity against Streptococcus pneumoniae ATCC 6301 incubated for 24 hrs under aerobic condition by MABA; type: functional; details: ATCC 6301, 24 h
# [29] = system: Klebsiella pneumoniae; experiment: Antibacterial activity against Klebsiella pneumoniae ATCC 12019 incubated for 24 hrs under aerobic condition by MABA; type: functional; details: ATCC 12019, 24 h, read-out: MIC100; in short: as §4
# [30] = system: Klebsiella pneumoniae; experiment: Bactericidal activity against Klebsiella pneumoniae ATCC 12019 incubated for 24 hrs under aerobic condition by MABA; type: functional; details: ATCC 12019, 24 h
# [31] = system: Acinetobacter baumannii; experiment: Antibacterial activity against Acinetobacter baumannii ATCC 19606 incubated for 24 hrs under aerobic condition by MABA; type: functional; details: ATCC 19606 = CIP 70.34 = JCM 6841, 24 h, read-out: MIC100; in short: as §4
# [32] = system: Acinetobacter baumannii; experiment: Bactericidal activity against Acinetobacter baumannii ATCC 19606 incubated for 24 hrs under aerobic condition by MABA; type: functional; details: ATCC 19606 = CIP 70.34 = JCM 6841, 24 h
# [33] = system: Escherichia coli; experiment: Antibacterial activity against Escherichia coli ATCC 10798 incubated for 24 hrs under aerobic condition by MABA; type: functional; details: ATCC 10798, 24 h, read-out: MIC100; in short: as §4
# [34] = system: Escherichia coli; experiment: Bactericidal activity against Escherichia coli ATCC 10798 incubated for 24 hrs under aerobic condition by MABA; type: functional; details: ATCC 10798, 24 h
# [35] = system: Streptococcus salivarius; experiment: Antibacterial activity against Streptococcus salivarius […] incubated for 24 hrs under aerobic condition by MABA; type: functional; details: read-out: MIC100; in short: as §1
# [36] = system: Streptococcus salivarius; experiment: Bactericidal activity against Streptococcus salivarius ATCC 6301 incubated for 24 hrs under aerobic condition by MABA; type: functional; details: ATCC 6301, 24 h
# [37] = system: Bacillus subtilis; experiment: Antibacterial activity against Bacillus subtilis ATCC 6051 incubated for 24 hrs under aerobic condition by MABA; type: functional; details: ATCC 6051, 24 h, read-out: MIC100; in short: as §4
# [38] = system: Bacillus subtilis; experiment: Bactericidal activity against Bacillus subtilis ATCC 6051 incubated for 24 hrs under aerobic condition by MABA; type: functional; details: ATCC 6051, 24 h
# [39] = system: Mycobacterium tuberculosis; experiment: Bactericidal activity against Mycobacterium tuberculosis H37Rv at 2 times MIC measured every 24 hrs up to 12 days by time kill assay relative to control; type: functional
# In short: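 Mid-log H37Rv (OD 0.5) is diluted to OD 0.25 and exposed at MIC, 2×MIC or 4×MIC. Every 24 h cultures are diluted 10- to 10,000-fold and plated on 7H10/OADC agar. Plates are incubated 15 days at 37 °C before colony counts.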
# [40] = Apparent permeability from basolateral to apical side in human Caco2 cells at 10 uM after 2 hrs by LC-MS/MS analysis; type: ADME, cell-based; details: caco-2, 2 h
structure (smiles),measurement,setting,value
CC[C@]1(C)C[C@@H](OC(=O)CSC(C)(C)CNC(=O)[C@H](N)CC(C)C)[C@]2(C)[C@H](C)CC[C@]3(CCC(=O)[C@H]32)[C@@H](C)[C@@H]1O,MIC,[1],0.4 µg/mL
same,MIC,[2],< 6.25 µg/mL
same,MIC,[3],0.78 µg/mL
same,IC50,[4],25 µg/mL
same,selectivity ratio,[5],32
same,inhibition,[6],Active
same,inhibition,[7],Active
same,IC50,[8],> 200 µM
same,t1/2,[9],< 5 min
same,MBC,[10],0.77 µg/mL
same,MIC,[11],6.25 µg/mL
same,MBC,[12],25 µg/mL
same,MBC,[13],0.8 µg/mL
same,MIC,[14],> 25 µg/mL
same,MBC,[15],> 25 µg/mL
same,MIC,[16],> 25 µg/mL
same,MBC,[17],> 25 µg/mL
same,MIC,[18],> 25 µg/mL
same,MBC,[19],> 25 µg/mL
same,MIC,[20],> 25 µg/mL
same,MBC,[21],> 25 µg/mL
same,MIC,[22],> 25 µg/mL
same,MBC,[23],> 25 µg/mL
same,MIC,[24],12.5 µg/mL
same,MBC,[25],25 µg/mL
same,MBC,[26],1.56 µg/mL
same,MIC,[27],25 µg/mL
same,MBC,[28],> 25 µg/mL
same,MIC,[29],25 µg/mL
same,MBC,[30],> 25 µg/mL
same,MIC,[31],9.38 µg/mL
same,MBC,[32],12.5 µg/mL
same,MIC,[33],12.5 µg/mL
same,MBC,[34],> 25 µg/mL
same,MIC,[35],0.4 µg/mL
same,MBC,[36],> 25 µg/mL
same,MIC,[37],12.5 µg/mL
same,MBC,[38],25 µg/mL
same,Activity,[39],100%
CCCCCCCCCCCCC/C=C/C(=O)N[C@H]1[C@H](O[C@H]2O[C@H](CO)[C@@H](O)[C@H](O)[C@H]2NC(C)=O)O[C@H](CC(O)[C@H]2O[C@@H](n3ccc(=O)[nH]c3=O)[C@H](O)[C@@H]2O)[C@H](O)[C@@H]1O (stereo partly drawn),MIC,[3],12.5 µg/mL
same,IC50,[4],0.18 µg/mL
same,IC50,[8],15 µM
CNC(=C[N+](=O)[O-])NCCSCc1ccc(CN(C)C)o1 [RANITIDINE],Papp,[40],1.14 ×10⁻⁶ cm/s
